Results: ChEMBL document CHEMBL4152200, “Targeting the entrance channel of NNIBP: Discovery of diarylnicotinamide 1,4-disubstituted 1,2,3-triazoles as novel HIV-1 NNRTIs with high potency against wild-type and E138K mutant virus” (Eur J Med Chem, 2018)

Legend:
[1] = system: Human immunodeficiency virus 1; assay: Antiviral activity against wild-type HIV-1 3B infected in human MT4 cells assessed as inhibition of viral replication after 5 days by MTT assay; format: functional, organism-based; conditions: Human immunodeficiency virus 1, 3B, MT4, 120 h
MT4 = assay: Cytotoxicity against human MT4 cells assessed as decrease in cell viability after 5 days by MTT assay; format: cell-based; conditions: mt4, 120 h
Summary of the method: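 Mock-infected MT-4 cells, exponentially growing, seeded with compound in culture medium without virus; run in parallel with the antiviral assay. Viability read spectrophotometrically by MTT reduction five days later.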

[2] = system: Human immunodeficiency virus 1; assay: Antiviral activity against HIV-1 RES056 harboring reverse transcriptase K103N/Y181C double mutant infected in human MT4 cells assessed as inhibition of viral replication after 5 days by MTT assay; format: functional, organism-based; conditions: Human immunodeficiency virus 1, RES056, MT4, 120 h
[3] = system: Human immunodeficiency virus 1; assay: Antiviral activity against HIV1 harboring reverse transcriptase Y188L mutant infected in human MT4 cells assessed as inhibition of viral replication after 5 days by MTT assay; format: functional, organism-based; conditions: Human immunodeficiency virus 1, MT4, 120 h
Summary of the method: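 MT-4 cells in exponential growth, resuspended into wells holding HIV-1 stock (IIIB, RES056 K103N/Y181C, F227L/V106A, L100I, K103N, E138K, Y181C or Y188L) at 100–300 CCID₅₀, or into mock-infected wells. Viability read by MTT reduction to formazan, measured spectrophotometrically 5 days post-infection. EC₅₀ is the concentration giving 50% protection against virus-induced cytotoxicity.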

[4] = Selectivity index, ratio of CC50 for human MT4 cells to EC50 for HIV1 harboring reverse transcriptase E138K mutant; format: toxicity; conditions: read-out: Ratio CC50/EC50
Summary of the method: (§1)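 SI is CC₅₀ divided by EC₅₀, both by MTT after 5 days in MT-4 cells. CC₅₀ comes from mock-infected cultures run in parallel and is the concentration reducing their viability by 50%. EC₅₀ comes from cultures infected with the given mutant strain at 100–300 CCID₅₀.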

[5] = Selectivity index, ratio of CC50 for human MT4 cells to EC50 for HIV1 harboring reverse transcriptase Y181C mutant; format: toxicity; conditions: read-out: Ratio CC50/EC50; summary of the method: as §1
[6] = system: Human immunodeficiency virus 1; assay: Resistance factor, ratio of EC50 for HIV1 harboring reverse transcriptase L100I mutant to EC50 for wild-type HIV-1 3B; format: functional
Summary of the method: (§2)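 Resistance fold is EC₅₀ against the mutant strain divided by EC₅₀ against WT IIIB. Both EC₅₀ values come from the 5-day MTT protection assay in MT-4 cells infected with 100–300 CCID₅₀ of virus.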

[7] = Selectivity index, ratio of CC50 for human MT4 cells to EC50 for HIV1 harboring reverse transcriptase L100I mutant; format: toxicity; conditions: read-out: Ratio CC50/EC50; summary of the method: as §1
[8] = system: Human immunodeficiency virus 1; assay: Resistance factor, ratio of EC50 for HIV1 harboring reverse transcriptase K103N mutant to EC50 for wild-type HIV-1 3B; format: functional; summary of the method: as §2
[9] = system: Human immunodeficiency virus 1; assay: Resistance factor, ratio of EC50 for HIV1 harboring reverse transcriptase Y181C mutant to EC50 for wild-type HIV-1 3B; format: functional; summary of the method: as §2
[10] = Selectivity index, ratio of CC50 for human MT4 cells to EC50 for HIV1 harboring reverse transcriptase Y188L mutant; format: toxicity; conditions: read-out: Ratio CC50/EC50; summary of the method: as §1
[11] = Selectivity index, ratio of CC50 for human MT4 cells to EC50 for HIV-1 RES056 harboring reverse transcriptase K103N/Y181C double mutant infected in human MT4 cells; format: toxicity, cell-based; conditions: read-out: Ratio CC50/EC50; summary of the method: as §1
[12] = Selectivity index, ratio of CC50 for human MT4 cells to EC50 for wild-type HIV1 3B; format: toxicity; conditions: read-out: Ratio CC50/EC50
Summary of the method: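 Wild-type HIV-1 IIIB at 100–300 CCID50 added to MT-4 cells with compound, with mock-infected wells in parallel. MTT viability was read at day 5. […] SI = CC50/EC50.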

[13] = system: Human immunodeficiency virus 1; assay: Antiviral activity against HIV1 harboring reverse transcriptase Y181C mutant infected in human MT4 cells assessed as inhibition of viral replication after 5 days by MTT assay; format: functional, organism-based; conditions: Human immunodeficiency virus 1, MT4, 120 h
[14] = system: Human immunodeficiency virus 1; assay: Resistance factor, ratio of EC50 for HIV1 harboring reverse transcriptase E138K mutant to EC50 for wild-type HIV-1 3B; format: functional; summary of the method: as §2
[15] = system: Human immunodeficiency virus 1; assay: Antiviral activity against HIV1 harboring reverse transcriptase F227L/V106A double mutant infected in human MT4 cells assessed as inhibition of viral replication after 5 days by MTT assay; format: functional, organism-based; conditions: Human immunodeficiency virus 1, MT4, 120 h
[16] = system: Human immunodeficiency virus 1; assay: Antiviral activity against HIV1 harboring reverse transcriptase K103N mutant infected in human MT4 cells assessed as inhibition of viral replication after 5 days by MTT assay; format: functional, organism-based; conditions: Human immunodeficiency virus 1, MT4, 120 h
[17] = system: Human immunodeficiency virus 1; assay: Antiviral activity against HIV1 harboring reverse transcriptase L100I mutant infected in human MT4 cells assessed as inhibition of viral replication after 5 days by MTT assay; format: functional, organism-based; conditions: Human immunodeficiency virus 1, MT4, 120 h
[18] = system: Human immunodeficiency virus 1; assay: Resistance factor, ratio of EC50 for HIV1 harboring reverse transcriptase F227L/V106A mutant to EC50 for wild-type HIV-1 3B; format: functional; summary of the method: as §2
[19] = Selectivity index, ratio of CC50 for human MT4 cells to EC50 for HIV1 harboring reverse transcriptase F227L/V106A mutant; format: toxicity; conditions: read-out: Ratio CC50/EC50; summary of the method: as §1
[20] = system: Human immunodeficiency virus 1; assay: Resistance factor, ratio of EC50 for HIV1 harboring reverse transcriptase Y188L mutant to EC50 for wild-type HIV-1 3B; format: functional; summary of the method: as §2
[21] = Selectivity index, ratio of CC50 for human MT4 cells to EC50 for HIV1 harboring reverse transcriptase K103N mutant; format: toxicity; conditions: read-out: Ratio CC50/EC50; summary of the method: as §1
[22] = system: Human immunodeficiency virus 1; assay: Antiviral activity against HIV1 harboring reverse transcriptase E138K mutant infected in human MT4 cells assessed as inhibition of viral replication after 5 days by MTT assay; format: functional, organism-based; conditions: Human immunodeficiency virus 1, MT4, 120 h

Structure (SMILES)	EC50 [1] [µM]	CC50 (MT4) [µM]	EC50 [2] [µM]	selectivity ratio [11]	selectivity ratio [12]	EC50 [16] [µM]	EC50 [17] [µM]	also measured
Cc1cc(C)c(Oc2cc(Nc3ccc(C#N)cc3)ncc2C(=O)NCc2cn(Cc3ccc([N+](=O)[O-])cc3)nn2)c(C)c1	0.04	≥ 140	> 140	–	–	–	–	–
Cc1cc(C)c(Oc2cc(Nc3ccc(C#N)cc3)ncc2C(=O)NCc2cn(Cc3ccc(F)cc3)nn2)c(C)c1	0.074	≥ 153	> 153	–	–	–	–	–
CC(=O)Cn1cc(CNC(=O)c2cnc(Nc3ccc(C#N)cc3)cc2Oc2c(C)cc(C)cc2C)nn1	0.029	19.4	2.21	9	670	0.26	1	EC50 [3]: 3.2 µM; selectivity ratio [4]: 756; selectivity ratio [5]: 123; Ratio EC50 [6]: 34.5; selectivity ratio [7]: 19; Ratio EC50 [8]: 9; Ratio EC50 [9]: 5.5; selectivity ratio [10]: 6; EC50 [13]: 0.16 µM; Ratio EC50 [14]: 0.9; EC50 [15]: 0.59 µM; Ratio EC50 [18]: 20.3; selectivity ratio [19]: 33; Ratio EC50 [20]: 110.3; selectivity ratio [21]: 73; EC50 [22]: 0.026 µM
CCOC(=O)Cn1cc(CNC(=O)c2cnc(Nc3ccc(C#N)cc3)cc2Oc2c(C)cc(C)cc2C)nn1	0.653	9.53	> 9.53	< 1	15	–	–	–
Cc1cccc(Cn2cc(CNC(=O)c3cnc(Nc4ccc(C#N)cc4)cc3Oc3c(C)cc(C)cc3C)nn2)c1	0.106	114	> 114	< 1	1070	–	–	–
Cc1cc(C)c(Oc2cc(Nc3ccc(C#N)cc3)ncc2C(=O)NCc2cn(Cc3cccc([N+](=O)[O-])c3)nn2)c(C)c1	0.037	≥ 156	> 156	–	–	–	–	–
COC(=O)Cn1cc(CNC(=O)c2cnc(Nc3ccc(C#N)cc3)cc2Oc2c(C)cc(C)cc2C)nn1	1.77	13.8	> 13.8	< 1	8	–	–	–
Cc1cn([C@H]2C[C@H](N=[N+]=[N-])[C@@H](CO)O2)c(=O)[nH]c1=O [ZIDOVUDINE]	–	> 7.48	0.011	–	–	0.008	0.005	–
Cc1cc(C)c(Oc2cc(Nc3ccc(C#N)cc3)ncc2C(=O)NCc2cn(Cc3ccccc3[N+](=O)[O-])nn2)c(C)c1	0.057	> 212	> 212	–	–	–	–	–
Cc1cc(C)c(Oc2cc(Nc3ccc(C#N)cc3)ncc2C(=O)NCc2cn(Cc3ccccc3F)nn2)c(C)c1	0.095	> 222	> 222	–	–	–	–	–
Cc1cc(C)c(Oc2cc(Nc3ccc(C#N)cc3)ncc2C(=O)NCc2cn(CC(N)=O)nn2)c(C)c1	0.172	24	5.33	5	139	1.03	3.52	EC50 [3]: 4.46 µM; selectivity ratio [4]: 159; selectivity ratio [5]: 29; Ratio EC50 [6]: 20.5; selectivity ratio [7]: 7; Ratio EC50 [8]: 6; Ratio EC50 [9]: 4.8; selectivity ratio [10]: 5; EC50 [13]: 0.83 µM; Ratio EC50 [14]: 0.9; EC50 [15]: 1.8 µM; Ratio EC50 [18]: 10.5; selectivity ratio [19]: 13; Ratio EC50 [20]: 25.9; selectivity ratio [21]: 23; EC50 [22]: 0.15 µM
Cc1cc(C)c(Oc2cc(Nc3ccc(C#N)cc3)ncc2C(=O)NCc2cn(CCCO)nn2)c(C)c1	0.037	25.2	5.23	5	678	0.41	1.95	EC50 [3]: 3.17 µM; selectivity ratio [4]: 651; selectivity ratio [5]: 109; Ratio EC50 [6]: 52.7; selectivity ratio [7]: 13; Ratio EC50 [8]: 11.1; Ratio EC50 [9]: 6.2; selectivity ratio [10]: 8; EC50 [13]: 0.23 µM; Ratio EC50 [14]: 1.1; EC50 [15]: 0.78 µM; Ratio EC50 [18]: 21.1; selectivity ratio [19]: 32; Ratio EC50 [20]: 85.7; selectivity ratio [21]: 62; EC50 [22]: 0.039 µM
